Cl transport mod: KCC2 cotransporter modulators, thallium flux, primary screen, cell-based, HEK293 KCC2, FluoZin-2 fluorescence, MLSMR; Solute carrier family 12 member 5 (Homo sapiens), Q9H2X9; KCC2 cells, thallium flux FluoZin-2 fluorescence; B-score of Tl+ flux slope (higher = more flux/activation; lower = inhibition) at 10 µM; 2.2% of 190,000 active; AID 1456, 2008;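 active means thallium flux slope and its plate-corrected score both differing from the plate sample mean at a set confidence after two filtering rounds, in either direction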;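 further: slope of fluorescence scaled to starting intensity during 10 to 20 s after thallium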
ROMK primary: ROMK potassium channel modulators, primary screen, cell-based, thallium flux, MLSMR library; 2% of 130,000 active; ATP-sensitive inward rectifier potassium channel 1 (Homo sapiens), P48048; Tet-inducible ROMK, thallium flux fluorescence; actives lie on both sides; B-score at 10 µM; AID 1918, 2009;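 active means signal ratio slope over the read window, or its plate-corrected B-score, at least 3 SD from the plate mean, either direction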;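 further: B-score of the F/F0 ratio slope over 7 to 12 s after thallium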
Rad51 HR inh: human RAD51 strand exchange inhibitors, primary screen, biochemical, fluorescence; DNA repair protein RAD51 homolog 1 (Homo sapiens), Q06609; hRad51 DNA strand exchange, fluorescence dequenching; 0.085% of 200,000 active; AID 1385, 2008; inhibition, % at 10 µM;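 active means inhibition above 40% at the single screening dose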;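 further: 0% = DMSO control wells and 100% = blanks with heterologous ssDNA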
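System: human Rad51 nucleoprotein filaments preassembled on unlabelled ssDNA. Reagent: labelled 47-mer dsDNA for strand exchange. Schedule: 30-min compound preincubation and 15-min exchange, both room temperature. Measured by: FRET fluorescence dequenching, excitation 485 nm, emission 520 nm. Read-out: Fluorescence-based percent inhibition, control- and blank-normalised. Benchmarks: plate controls and plate blanks.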
PKD1 kinase inh: inhibitors of human PKD1 kinase, biochemical, fluorescence polarization | Serine/threonine-protein kinase D1 (Homo sapiens), Q15139 | PKD1 kinase fluorescence polarization assay | inhibition, % (test concentration not listed) | 0.056% of 200,000 active; in the data active means inhibition above about 50%
Target sequence (Q15139 whole entry, looked up): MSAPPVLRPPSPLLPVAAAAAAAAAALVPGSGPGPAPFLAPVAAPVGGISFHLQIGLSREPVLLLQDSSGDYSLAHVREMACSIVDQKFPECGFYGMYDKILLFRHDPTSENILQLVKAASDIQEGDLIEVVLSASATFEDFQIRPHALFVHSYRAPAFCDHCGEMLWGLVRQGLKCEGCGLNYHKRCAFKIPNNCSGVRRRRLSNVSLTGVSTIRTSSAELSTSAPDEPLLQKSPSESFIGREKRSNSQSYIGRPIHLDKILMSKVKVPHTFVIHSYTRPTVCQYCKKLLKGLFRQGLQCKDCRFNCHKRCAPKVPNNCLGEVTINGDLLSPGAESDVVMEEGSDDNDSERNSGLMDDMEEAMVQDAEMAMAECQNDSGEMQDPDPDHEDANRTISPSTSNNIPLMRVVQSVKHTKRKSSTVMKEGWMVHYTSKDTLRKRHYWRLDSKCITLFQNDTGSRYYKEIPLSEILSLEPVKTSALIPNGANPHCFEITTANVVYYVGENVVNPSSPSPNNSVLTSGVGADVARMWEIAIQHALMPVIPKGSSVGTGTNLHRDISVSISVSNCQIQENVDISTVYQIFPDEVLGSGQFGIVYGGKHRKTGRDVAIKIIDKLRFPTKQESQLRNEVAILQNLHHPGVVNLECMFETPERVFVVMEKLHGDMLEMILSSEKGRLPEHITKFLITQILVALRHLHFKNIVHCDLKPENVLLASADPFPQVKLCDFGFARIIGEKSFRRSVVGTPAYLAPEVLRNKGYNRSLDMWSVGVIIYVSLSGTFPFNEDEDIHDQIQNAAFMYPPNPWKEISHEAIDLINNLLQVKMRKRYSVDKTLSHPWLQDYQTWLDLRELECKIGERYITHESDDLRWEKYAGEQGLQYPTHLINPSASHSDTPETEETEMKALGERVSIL
KCC2 secondary: KCC2 modulators in sodium-free buffer, confirmation, cell-based, HEK293 KCC2, thallium flux, secondary assay; AID 1713, 2009; FluoZin2 fluorescence; stronger effect = higher value; shares compounds with Cl transport mod; normalised thallium flux (F/F0 slope) at 10 µM; 15% of 3,700 active;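 active means thallium flux slope above the same plate's solvent-only control mean plus 3 SD; inconclusive means the two replicate wells disagree; inactive means no significant difference from solvent-only control wells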
KCC2 bumet counter: thallium flux persisting under bumetanide in KCC2 cells, confirmation, counter-screen for KCC2 modulator project, cell-based, HEK293 KCC2, FluoZin2, secondary assay 3 | normalized thallium flux at 10 µM | HEK293-KCC2 + bumetanide/ouabain; stronger effect = higher value | shares compounds with Cl transport mod | AID 1714, 2009 | 49% of 3,700 active;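 active means thallium entry rate above the same plate's blocked-transporter control wells by more than 3 SD; inconclusive means the two repeat wells disagree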;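 further: raw slope of fluorescence over initial fluorescence between 10 and 20 s after thallium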
KCC2 sec2: KCC2 modulators without ouabain present, confirmation, cell-based, HEK293 KCC2, thallium flux, FluoZin2, secondary assay 2 | thallium flux FluoZin2 fluorescence; actives lie on both sides; F/F0 rise rate, 10–20 s post-thallium | normalized thallium flux at 10 µM | shares compounds with Cl transport mod | 23% of 3,700 active;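 active means thallium flux slope more than 3 SD above or below the plate's solvent-only control mean, mostly below; inconclusive means the two repeat wells disagreed; inactive means no significant shift from solvent-only controls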;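 further: raw slope with 0.1% DMSO as baseline and bumetanide as block control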
HEK293 Tl flux: thallium flux modulation in parental HEK cells, confirmation, counter-screen for KCC2 modulator project, cell-based, counterscreen 1. shares compounds with Cl transport mod. HEK293 parental cells, thallium flux FluoZin2, ouabain; baseline-ratio fluorescence slope, 10–20 s after thallium. thallium flux rate (normalised fluorescence) at 10 µM. 46% of 3,700 active. AID 1716, 2009;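 active means thallium flux rate significantly above the same plate's solvent-only control wells, beyond their mean plus 3 SD; inconclusive means the two replicate wells gave conflicting results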
KCC2 retest ouab: KCC2 inhibitors and activators, ouabain retest, confirmation, HEK-KCC2 cells | shares compounds with Cl transport mod | HEK293-KCC2, thallium flux FluoZin2 fluorescence; bidirectional: low = inhibitor, high = activator | raw Tl+ flux slope (below DMSO = inhibition, above = activation) at 10 µM | 48% of 3,700 active | AID 1717, 2009;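 active means thallium flux slope beyond 3 SD from same-plate DMSO control mean in most replicates, usually higher, sometimes lower; inconclusive means repeat tests gave conflicting results; inactive means no significant difference from controls in most replicates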;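 further: slope of initial-normalized fluorescence between seconds 10 and 20 after thallium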
HEK counter2: native HEK Tl+ uptake effects, second counter-screen – HEK cells, counterscreen 2, counter-screen for KCC2 modulator project, confirmation; shares compounds with Cl transport mod; HEK293 parental, thallium flux FluoZin-2 fluorescence slope; thallium flux slope at 10 µM; 33% of 3,700 active; AID 1718, 2009;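 active means thallium flux slope above the same plate's solvent-control mean plus 3 SD in both duplicate wells; inconclusive means duplicate wells that disagreed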;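 further: run without ouabain in cells lacking the KCC2 cotransporter; slope of fluorescence scaled to its starting value between 10 and 20 s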
Starred values were filed as active, the others as inactive; u = inconclusive; x = no result shown. Only some compounds are listed: those with a hit (about 3% of all), similar ones and a draw of the others.

SMILES	Cl transport mod	ROMK primary	Rad51 HR inh	PKD1 kinase inh	KCC2 secondary	KCC2 bumet counter	KCC2 sec2	HEK293 Tl flux	KCC2 retest ouab	HEK counter2
O=C(Nc1cc(S(=O)(=O)N2CCOCC2)ccc1N1CCCC1)c1ccc2c(c1)S(=O)(=O)c1ccccc1C2=O	0.35	0.36	x	-10	x	x	x	x	x	x
CCOc1cccc(N(C(=O)C2COc3ccccc3O2)C(C(=O)NC2CCCCC2)c2ccc(O)cc2)c1 (stereo not drawn)	0.66	-0.15	9	-4	x	x	x	x	x	x
Oc1c(Br)cc(Br)cc1C=Nc1ccc2c(c1)OCCO2	-1.6	1.9	x	-4	x	x	x	x	x	x
COc1ccc(-c2nn(-c3ccccc3)cc2/C=C(\CC(=O)O)c2nc3ccccc3s2)cc1OC	-3.8*	0.88	-10	0	0.007	0.006	0.031	u	0.014*	0.01
CN=C(Nc1ccc(C(=O)OC)s1)c1ccc(Cl)cc1	-0.59	-0.64	11	-4	x	x	x	x	x	x
C/C(=N\NC(=S)NCCc1ccccc1)c1ccc(C#N)cc1	0.51	-0.017	0	1	x	x	x	x	x	x
CCc1nnc(NC(=O)CSc2nnc(Cc3ccccc3)o2)s1	x	-0.15	0	8	0.0072	0.007	0.027	0.0063	u	0.0098
O=C(NC(=S)Nc1ccccn1)c1cncc(Br)c1	6.2*	0.75	x	10	0.0073	0.017*	0.033	0.015*	u	0.014*
Brc1cccc(-c2nnc(SCc3nc4ccccc4[nH]3)o2)c1	20*	x	x	-2	0.0075	0.0054	0.032	0.0077	0.019	0.01
c1ccc2[nH]c(CSc3nnc(-c4ccncc4)o3)nc2c1	0.5	1.1	3	-13	x	x	x	x	x	x
CCCc1[nH]c(=O)c(C#N)c2c1CCCC2	0.22	x	-5	-5	x	x	x	x	x	x
CC(C)c1nnc(NC(=O)c2c(O)c3cccc4c3n(c2=O)CCC4)s1	x	0.043	-16	-4	0.0076	0.009*	0.027	0.0063	0.017*	0.0093
CC(C)(C)SCCNC(=O)/C=C/c1cccc([N+](=O)[O-])c1	3.7*	-0.34	0	0	0.0093	0.0063	0.033	0.0047	0.02	0.011
Cn1c(-c2csc(-c3ccccc3)n2)n[nH]c1=S	5.2*	1.4	0	3	0.0071	0.021*	0.033	0.017*	0.028*	0.02*
O=C(NC(=S)Nc1ccc(Cl)cc1)c1ccccc1	76*	x	12	x	0.016*	0.052*	0.037	u	0.046*	0.023*
O=C(CCCN1C(=O)c2cccc3cccc(c23)C1=O)N1CCc2ccccc2C1	-4.1*	x	-1	-4	0.015	u	0.024*	0.0058*	0.012*	0.0087
CCCCC(CC)C(=O)Nc1ccccc1C(=O)NC(C)C (stereo not drawn)	-0.012	x	3	5	x	x	x	x	x	x
O=C(NC(=S)Nc1ccc(N2CCOCC2)cc1)c1cncc(Br)c1	5.5*	0.26	x	5	0.0091	0.019*	0.036	u	0.026*	0.013
Cc1ccc(Cn2nnc3c(=O)n(CC(=O)N4CCN(c5ccccc5)CC4)cnc32)cc1	-3.2*	-2	-5	4	0.0075	0.0059	0.031	0.0064	u	0.0095
O=c1c(F)cn(C2CCCO2)c(=O)n1Cc1c(F)cccc1Cl (stereo not drawn)	-1	x	3	0	x	x	x	x	x	x
COc1ccccc1Oc1ncnc2c1cnn2-c1ccccc1	-5*	-1.3	3	8	u	0.0056	0.033	0.0036	0.015*	0.011
CCOC(=O)c1c(C)nc(C)c(C(=O)OCC)c1-c1ccccc1	-1	-2.2	4	-9	0.0098	0.0053	0.032	0.0061	0.021	0.0097
COC(=O)c1ccccc1NC(=S)NC(=O)COc1ccccc1Cl	19*	-0.4	x	8	0.023*	0.05*	u	0.012*	0.024*	0.016*
O=C(CSc1nnc(Cc2ccccc2)n1-c1cccc(Cl)c1)NNC(=O)Cc1ccccc1	0.44	x	x	0	x	x	x	x	x	x
CC(C)(C)NC(=S)N/N=C/c1c(Cl)cccc1Cl	7.8*	x	17	x	0.0075	0.0094*	0.03	0.012*	0.022	0.013*
SMILES	Cl transport mod	ROMK primary	Rad51 HR inh	PKD1 kinase inh	KCC2 secondary	KCC2 bumet counter	KCC2 sec2	HEK293 Tl flux	KCC2 retest ouab	HEK counter2
COc1ccc2[nH]c(=O)c(C(c3nnnn3CC3CCCO3)N3CCc4ccccc4C3)cc2c1 (stereo not drawn)	-5.1*	x	5	-2	0.0096	0.007	0.029	0.0071	0.03	0.0099
Nn1c(SCc2nc3ccccn3c2Br)nnc1-c1cccnc1	1.1	x	2	-5	x	x	x	x	x	x
CCOC(=O)c1c(NC(=O)COC(=O)c2cc(OC)c(OC)cc2[N+](=O)[O-])sc(C)c1C	-0.71	-0.44	-2	-2	x	x	x	x	x	x
CC(=O)C(Cc1ccccc1)NC(=O)CCl (stereo not drawn)	2.5	-0.12	-12	-3	x	x	x	x	x	x
CCOC(=O)C1CCCN(c2nc3ccccc3nc2C(C#N)C(=O)OCCOC)C1 (stereo not drawn)	0.083	-1.7	1	-2	x	x	x	x	x	x
CNC(=S)N(CCc1cccc(C)c1)Cc1cc2cc(OC)c(OC)cc2[nH]c1=O	0.7	x	x	-11	x	x	x	x	x	x
CCC(=O)N(c1ccc(C(=O)O)cc1)c1nc(-c2ccc(OC)cc2)c(C)s1	-1.4	-0.012	6	-7	x	x	x	x	x	x
Cc1ccccc1OCC(=O)N/N=C/C=C/c1ccccc1	-1	-0.052	27	1	x	x	x	x	x	x
CCN(CC)C(=S)SCC(=O)Nc1ncc2c(n1)CC(C)(C)CC2=O	5.6*	x	x	x	0.0058	0.0049	0.031	0.0075	0.019	0.011
COc1ccc(CCNc2oc(COc3ccccc3F)nc2C#N)cc1OC	-4*	-3.2	6	2	0.0061	u	0.026*	0.0062*	0.015*	u

Compound activity from PubChem BioAssay.
